Measured values: ChEMBL document CHEMBL1135749, “Stereoselective synthesis and antiviral activity of D-2',3'-didehydro-2',3'-dideoxy-2'-fluoro-4'-thionucleosides” (J Med Chem, 2002)

How the values were obtained:
[1] = Ratio of kinetic parameter Kcat to that of binding affinity towards adenosine deaminase KM.
Procedure, shortened: (§1)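 Calf intestinal mucosa adenosine deaminase (0.15 units) in pH 7.4 phosphate buffer (2 mL) at 25 °C, with substrate at 15-100 µM. Hydrolysis was followed by UV absorbance at 265 nm, and substrate concentration was derived from the absorbance change. Initial rates came from graphical fitting of concentration versus time.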

[2] = target: T1, Adenosine deaminase (Bos taurus) (UniProt P56658); assay: Kinetic parameter Kcat of compound used as substrate for Adenosine deaminase was evaluated; procedure, shortened: as §1
T1 sequence (whole entry): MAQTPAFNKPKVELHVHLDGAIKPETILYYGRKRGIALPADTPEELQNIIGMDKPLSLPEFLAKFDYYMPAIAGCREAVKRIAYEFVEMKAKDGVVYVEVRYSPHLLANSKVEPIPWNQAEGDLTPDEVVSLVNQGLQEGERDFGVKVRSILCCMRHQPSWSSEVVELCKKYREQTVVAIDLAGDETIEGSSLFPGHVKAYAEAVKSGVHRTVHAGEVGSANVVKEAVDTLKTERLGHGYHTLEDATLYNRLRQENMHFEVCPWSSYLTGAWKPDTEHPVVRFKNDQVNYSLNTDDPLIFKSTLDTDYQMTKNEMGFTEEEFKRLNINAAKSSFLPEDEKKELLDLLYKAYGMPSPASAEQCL

SMILES	k cat/Km [1]	k cat [2]
Nc1ncnc2c1ncn2[C@@H]1S[C@H](CO)C=C1F	50000 M⁻¹ s⁻¹	0.94 s⁻¹
Nc1ncnc2c1ncn2[C@@H]1O[C@H](CO)[C@@H](O)[C@H]1O	3.1e+06 M⁻¹ s⁻¹	76.4 s⁻¹
